In ChEMBL document CHEMBL3875206, “Design, synthesis and biological evaluation of 4'-aminochalcone-rivastigmine hybrids as multifunctional agents for the treatment of Alzheimer's disease” (Bioorg Med Chem, 2017):
Calls of active or inactive are those of the source. No cut-off for these calls is given here.

Legend:
Acetylcholinesterase = Acetylcholinesterase (Electrophorus electricus, UniProt O42275); assay: Inhibition of electric eel AChE using acetylthiocholine iodide as substrate incubated for 15 mins by Ellman's method
Acetylcholinesterase, sequence (O42275 whole entry): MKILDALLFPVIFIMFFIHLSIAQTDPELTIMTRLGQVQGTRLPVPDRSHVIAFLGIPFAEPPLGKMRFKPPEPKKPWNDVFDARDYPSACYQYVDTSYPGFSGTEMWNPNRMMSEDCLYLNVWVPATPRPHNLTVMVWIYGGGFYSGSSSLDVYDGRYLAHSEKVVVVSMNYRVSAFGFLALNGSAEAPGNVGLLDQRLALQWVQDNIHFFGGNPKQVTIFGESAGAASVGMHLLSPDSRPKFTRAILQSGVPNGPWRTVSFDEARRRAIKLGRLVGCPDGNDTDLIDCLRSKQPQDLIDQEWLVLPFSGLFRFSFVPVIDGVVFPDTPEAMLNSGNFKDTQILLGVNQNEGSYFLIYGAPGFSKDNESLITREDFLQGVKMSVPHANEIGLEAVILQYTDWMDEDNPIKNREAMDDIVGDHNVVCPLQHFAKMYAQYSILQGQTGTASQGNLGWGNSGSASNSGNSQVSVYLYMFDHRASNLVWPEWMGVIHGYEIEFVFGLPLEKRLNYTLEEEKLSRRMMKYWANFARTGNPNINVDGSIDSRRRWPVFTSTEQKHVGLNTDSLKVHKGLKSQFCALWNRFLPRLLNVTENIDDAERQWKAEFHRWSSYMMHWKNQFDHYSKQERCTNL
Method in brief: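 Ellman spectrophotometric assay: electric eel AChE 0.05 U/mL final, acetylthiocholine iodide 1 mmol/L, phosphate buffer pH 8.0, range of compound concentrations.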

[1] = Inhibition of rat serum BuChE at 50 uM using butyrylthiocholine iodide as substrate incubated for 15 mins by Ellman's method relative to control; settings: 0.25 h
Method in brief: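 Ellman method with 25% rat serum as BuChE source, butyrylthiocholine iodide 1 mmol/L, phosphate buffer pH 7.4, absorbance at 405 nm. Compounds tested at 50 µM. […] Triplicate wells.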

[2] = Antioxidant activity assessed as trolox equivalents of AAPH radical scavenging activity at 5 uM preincubated for 15 mins followed by AAPH addition measured every 60 sec for 90 mins by ORAC-FL assay; format: functional
Method in brief: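 Peroxyl radicals generated by AAPH (12 mM final) at 37 °C in phosphate buffer pH 7.4 with fluorescein (150 nM final). Sample and fluorescein were preincubated 15 min before AAPH addition. Fluorescence (ex 485/em 535 nm) was read every 60 s for 90 min.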

[3] = target: Acetylcholinesterase (Electrophorus electricus) (UniProt O42275); assay: Mixed-type inhibition of electric eel AChE at 2.5 to 10 uM using varying levels of acetylthiocholine iodide as substrate preincubated for 15 mins followed by substrate addition by Lineweaver-Burk plot analysis
Acetylcholinesterase (Electrophorus electricus), sequence (O42275 24-633 limits assumed): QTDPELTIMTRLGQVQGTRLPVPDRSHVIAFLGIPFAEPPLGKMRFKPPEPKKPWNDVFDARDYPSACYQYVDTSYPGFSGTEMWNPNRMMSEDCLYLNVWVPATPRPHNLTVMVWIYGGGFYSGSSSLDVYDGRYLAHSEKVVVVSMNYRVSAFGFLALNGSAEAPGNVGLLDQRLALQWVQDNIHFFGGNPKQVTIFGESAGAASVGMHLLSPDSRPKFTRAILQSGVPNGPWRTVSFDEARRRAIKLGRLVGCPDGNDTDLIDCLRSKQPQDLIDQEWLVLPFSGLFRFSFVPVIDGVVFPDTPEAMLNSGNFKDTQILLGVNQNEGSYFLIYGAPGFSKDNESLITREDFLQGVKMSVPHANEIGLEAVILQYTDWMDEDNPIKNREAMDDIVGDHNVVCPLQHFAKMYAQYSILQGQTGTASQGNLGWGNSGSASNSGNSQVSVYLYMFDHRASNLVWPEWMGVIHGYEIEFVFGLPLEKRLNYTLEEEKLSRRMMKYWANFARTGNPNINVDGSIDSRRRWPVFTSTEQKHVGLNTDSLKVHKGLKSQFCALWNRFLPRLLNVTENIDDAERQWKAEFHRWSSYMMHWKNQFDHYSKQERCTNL
Method in brief: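 Kinetics with EeAChE in 0.1 M phosphate pH 8.0 with DTNB. Three inhibitor concentrations preincubated with enzyme 15 min at 37 °C, then acetylthiocholine added at 0.1–0.4 mM. Read at 412 nm. Weighted least-squares Lineweaver–Burk plots; slopes replotted against inhibitor concentration. No-inhibitor controls run in parallel.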

[4] = Metal chelating activity assessed as compound-Cu2+ complex formation by measuring shift in maximum absorption wavelength at 37.5 uM after 30 mins by UV-vis spectrophotometric method; format: physicochemical; settings: 0.5 h
Method in brief: (§1)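 Difference UV-vis spectra (200-600 nm) of compound and metal salt (CuCl2 or AlCl3), each 37.5 µM final, after 30 min at room temperature. Spectra of metal alone and compound alone were subtracted from the mixture spectrum.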

[5] = Metal chelating activity assessed as compound-Al3+ complex formation by measuring shift in maximum absorption wavelength at 37.5 uM after 30 mins by UV-vis spectrophotometric method; format: physicochemical; settings: 0.5 h; method in brief: as §1
[6] = Metal chelating activity assessed as mole fraction of compound required to show 1:1 stoichiometry for Cu2+-compound complex at 37.5 uM after 30 mins by UV-vis spectrophotometric method; format: physicochemical; settings: 0.5 h
Method in brief: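 Molar ratio method: a methanol solution of compound (37.5 µM final) was titrated with CuCl2 (3.75-150 µM final). Absorbance at 474 nm was taken after subtracting CuCl2 and compound spectra and plotted against the compound mole fraction. The intersection of the linear segments gave the stoichiometry.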

[7] = target: Amyloid-beta precursor protein (Homo sapiens) (UniProt P05067); assay: Inhibition of self-induced aggregation of amyloid beta (1-42) (unknown origin) at 25 uM after 24 hrs by thioflavin T fluorescence-based fluorimetric method relative to control
Amyloid-beta precursor protein (Homo sapiens), sequence (P05067 whole entry): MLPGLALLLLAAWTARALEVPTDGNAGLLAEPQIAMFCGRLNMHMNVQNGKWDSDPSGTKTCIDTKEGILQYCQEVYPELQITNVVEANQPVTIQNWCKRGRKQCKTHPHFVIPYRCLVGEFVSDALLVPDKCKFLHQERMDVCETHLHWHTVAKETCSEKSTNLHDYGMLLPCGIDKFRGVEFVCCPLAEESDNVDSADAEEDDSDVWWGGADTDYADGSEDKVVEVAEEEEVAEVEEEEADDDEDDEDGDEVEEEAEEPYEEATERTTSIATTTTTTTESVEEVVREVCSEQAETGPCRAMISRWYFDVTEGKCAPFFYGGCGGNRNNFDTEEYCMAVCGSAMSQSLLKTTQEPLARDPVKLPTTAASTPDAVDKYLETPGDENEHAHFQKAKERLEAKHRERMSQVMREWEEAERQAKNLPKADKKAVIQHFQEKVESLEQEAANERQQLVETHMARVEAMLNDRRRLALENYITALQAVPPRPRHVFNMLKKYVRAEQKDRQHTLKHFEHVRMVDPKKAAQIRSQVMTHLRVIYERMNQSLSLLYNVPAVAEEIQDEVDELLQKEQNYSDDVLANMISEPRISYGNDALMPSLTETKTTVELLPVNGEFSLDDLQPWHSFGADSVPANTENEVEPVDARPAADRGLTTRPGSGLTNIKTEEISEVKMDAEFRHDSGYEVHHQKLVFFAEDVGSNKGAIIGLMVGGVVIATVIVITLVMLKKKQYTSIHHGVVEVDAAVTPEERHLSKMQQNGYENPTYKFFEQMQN
Method in brief: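 Aβ1-42 was pretreated in HFIP, dried and stocked in DMSO. Aβ1-42 (25 µM final) was incubated with compound (25 µM final) in 50 mM phosphate buffer pH 7.4 at 37 °C for 24 h. 5 µM ThT in 50 mM glycine-NaOH pH 8.5 was then added. Fluorescence was read at ex 446/em 490 nm. Inhibition = (1−IFi/IFc)×100 after background subtraction, in triplicate.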

[8] = Inhibition of Cu2+-mediated aggregation of amyloid beta (1-42) (unknown origin) at 25 uM after 24 hrs by thioflavin T fluorescence-based fluorimetric method relative to control; format: functional
Method in brief: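 HFIP-pretreated Aβ1-42 (25 µM) was incubated with Cu2+ (25 µM), with or without compound (25 µM final), in 20 mM HEPES/150 mM NaCl pH 6.6 at 37 °C for 24 h. 5 µM ThT in 50 mM glycine-NaOH pH 8.5 was then added. Fluorescence was read at ex 446/em 490 nm. Percent inhibition was taken versus no-inhibitor control after background subtraction, in triplicate.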

[9] = target: T1, Amine oxidase [flavin-containing] B (Homo sapiens, UniProt P27338); assay: Inhibition of recombinant human MAO-B expressed in baculovirus infected High 5 insect cells using kynuramine as substrate incubated for 30 mins by spectrofluorometric method; format: cell-based
T1 sequence (P27338 whole entry): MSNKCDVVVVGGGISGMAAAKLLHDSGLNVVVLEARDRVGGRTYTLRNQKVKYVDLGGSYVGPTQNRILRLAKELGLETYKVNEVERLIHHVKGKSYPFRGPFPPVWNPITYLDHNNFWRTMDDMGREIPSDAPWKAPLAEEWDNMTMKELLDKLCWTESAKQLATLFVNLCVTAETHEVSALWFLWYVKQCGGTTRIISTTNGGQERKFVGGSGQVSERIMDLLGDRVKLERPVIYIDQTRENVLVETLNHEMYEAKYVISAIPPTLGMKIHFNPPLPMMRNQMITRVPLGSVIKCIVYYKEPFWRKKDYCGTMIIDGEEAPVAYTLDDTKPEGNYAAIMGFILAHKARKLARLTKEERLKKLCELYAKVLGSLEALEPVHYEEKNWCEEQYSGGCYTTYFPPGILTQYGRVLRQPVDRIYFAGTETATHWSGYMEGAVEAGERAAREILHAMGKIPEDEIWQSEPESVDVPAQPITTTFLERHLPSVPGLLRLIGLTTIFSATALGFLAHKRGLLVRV

[10] = target: T2, Amine oxidase [flavin-containing] A (Homo sapiens, UniProt P21397); assay: Inhibition of recombinant human MAO-A expressed in baculovirus infected High 5 insect cells at 10 uM using kynuramine as substrate incubated for 30 mins by spectrofluorometric method relative to control; settings: 0.5 h
T2 sequence (P21397 whole entry): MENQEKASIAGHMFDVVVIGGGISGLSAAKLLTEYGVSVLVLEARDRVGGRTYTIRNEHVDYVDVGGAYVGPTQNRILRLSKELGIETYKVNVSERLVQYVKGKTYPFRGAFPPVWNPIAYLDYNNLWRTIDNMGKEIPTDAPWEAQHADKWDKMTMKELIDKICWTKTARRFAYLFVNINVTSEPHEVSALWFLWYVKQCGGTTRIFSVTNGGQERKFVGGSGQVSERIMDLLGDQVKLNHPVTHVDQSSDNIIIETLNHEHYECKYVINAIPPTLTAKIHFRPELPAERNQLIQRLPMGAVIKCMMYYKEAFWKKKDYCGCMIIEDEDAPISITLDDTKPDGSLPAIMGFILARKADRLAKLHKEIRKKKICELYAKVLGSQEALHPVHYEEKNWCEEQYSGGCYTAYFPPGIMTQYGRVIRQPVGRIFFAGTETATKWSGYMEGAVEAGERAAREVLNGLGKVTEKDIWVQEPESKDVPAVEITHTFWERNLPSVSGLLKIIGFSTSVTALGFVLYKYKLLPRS
Method in brief: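 Recombinant human MAO-A or MAO-B (7.5 µg/mL) with kynuramine substrate in 100 mM potassium phosphate pH 7.4 (KCl-isotonic), <4% DMSO, 30 min at 37 °C. Stopped with 2 N NaOH. 4-Hydroxyquinoline was measured fluorometrically (ex 310/em 400 nm) against a calibration curve. Single-point inhibition at 10 µM. IC50 from six-concentration sigmoidal curves, triplicate. SI = IC50(MAO-A)/IC50(MAO-B).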

[11] = target: T1, Amine oxidase [flavin-containing] B; assay: Potency index, ratio of iproniazid IC50 to compound IC50 for recombinant human MAO-B expressed in baculovirus infected High 5 insect cells
[12] = target: T1, Amine oxidase [flavin-containing] B; assay: Potency index, ratio of rasagiline IC50 to compound IC50 for recombinant human MAO-B expressed in baculovirus infected High 5 insect cells
[13] = Permeability of compound at 100 ug/ml after 18 hrs by PAMPA; format: ADME; settings: read-out: permeability

With `CN(C)c1ccc(/C=C/C(=O)c2ccc(OC(=O)N3CCCC3)cc2O)cc1` as the compound, how does the IC50 (Acetylcholinesterase) read?
Its IC50 is 4.91 µM.

What about the “inhibition (INH)” value [1] of the same compound?
The value was under 10%.

And the Activity [2]?
The Activity was 2.83 µMequiv/µM.

What about the inhibition [3] of the same compound?
The inhibition was “Active”.

What about the Activity [4] of the same compound?
Its Activity is “Active”.

What about the Activity [5] of the same compound?
Its Activity is “Active”.

What about the Activity [6] of the same compound?
Its Activity is 0.98 molar ratio.

What about the inhibition [7] of the same compound?
The inhibition was 89.5%.

And the inhibition [8]?
Its inhibition is 79.7%.

And the IC50 [9]?
Its IC50 is 290 nM.

And the inhibition at 10 µM [10]?
The inhibition at 10 µM was 12.8%.

What about the “Ratio IC50” value [11] of the same compound?
Its value is over 26.7.

And the “Ratio IC50” value [12]?
The value was 2.

And the Papp at 18 h, 100 ug/ml [13]?
Its Papp at 18 h, 100 ug/ml is 7.03 ×10⁻⁶ cm/s.
